Measured values from different studies.
Medium: Caco-2

SMILES	setting	measurement	result
C[C@H]1O[C@@H](O[C@H]2[C@@H](O)C[C@H](O[C@H]3[C@@H](O)C[C@H](O[C@H]4CC[C@@]5(C)[C@H](CC[C@@H]6[C@@H]5C[C@@H](O)[C@]5(C)[C@@H](C7=CC(=O)OC7)CC[C@]65O)C4)O[C@@H]3C)O[C@@H]2C)C[C@H](O)[C@@H]1O	pH 7.4	Papp A→B	1.4 ×10⁻⁶ cm/s
CC(C)NCC(O)COc1cccc2ccccc12 (centres unmarked)	10 µM, 2 h, pH 7.4	Papp B→A	19.5 ×10⁻⁶ cm/s
CC(=O)c1c(C)c2cnc(Nc3ccc(C4CCN(CCS(C)(=O)=O)CC4)cn3)nc2n(C2CCCC2)c1=O	10 µM	Papp A→B	15.4 ×10⁻⁶ cm/s
O=c1c2cc(Cl)c(CO)cc2[nH]c(=S)n1Cc1cncnc1	10 µM, 90 min, pH 7.4	Papp B→A	27 ×10⁻⁶ cm/s
C/C=C1/CN2CC[C@@]34c5cc(O)ccc5N(C)[C@]35OC[C@@]4(C(=O)OC)[C@H]1C[C@H]25	10 µM, 2 h, pH 7.4	Papp A→B	28.2 ×10⁻⁶ cm/s
CC(c1cncnc1)n1c(=S)[nH]c2ccc(Cl)cc2c1=O (centres unmarked)	10 µM, 90 min, pH 7.4	Papp A→B	45.7 ×10⁻⁶ cm/s
O=C1CCC(N2Cc3c(ccc4c3OCC43CCN(Cc4ccccc4)CC3)C2=O)C(=O)N1 (centres unmarked)	10 µM, 2 h	Papp	19 ×10⁻⁶ cm/s
CC(C)NCC(O)COc1cccc2ccccc12 (centres unmarked)	pH 7.4	Papp B→A	4.2 ×10⁻⁶ cm/s
